Experimental data of several laboratories.
Target: Serine/threonine-protein kinase 4 (STK4, Homo sapiens, UniProt Q13043)
Residues used in one study (Q13043 1-487): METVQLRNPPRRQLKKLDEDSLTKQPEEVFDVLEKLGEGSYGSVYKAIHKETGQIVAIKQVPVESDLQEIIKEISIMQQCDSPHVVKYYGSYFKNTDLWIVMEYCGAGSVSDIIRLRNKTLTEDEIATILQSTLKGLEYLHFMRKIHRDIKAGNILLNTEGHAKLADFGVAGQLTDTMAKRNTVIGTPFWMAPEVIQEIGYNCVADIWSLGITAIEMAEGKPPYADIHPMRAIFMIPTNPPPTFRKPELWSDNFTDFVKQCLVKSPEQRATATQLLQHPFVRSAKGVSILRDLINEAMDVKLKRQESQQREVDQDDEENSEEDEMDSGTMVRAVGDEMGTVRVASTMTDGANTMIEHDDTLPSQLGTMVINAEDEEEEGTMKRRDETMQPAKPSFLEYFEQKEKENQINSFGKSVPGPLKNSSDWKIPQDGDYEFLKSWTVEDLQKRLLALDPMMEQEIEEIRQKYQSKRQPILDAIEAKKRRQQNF

COc1cccc2c(NCc3ccccc3)nc(-n3c(N)nc4ccccc43)nc12
inhibition (target engagement in cells, inhibitor, chemoproteomics; 20 mM): 6.2%

Cn1c2c(c3ccc(Cl)c(Cl)c31)C(C#N)C1(CCCC1)NC2=O (centres unmarked)
ΔTm (thermal stability, DSF; 10 µM): 0.3 °C

O=C1Nc2ccc(Cl)cc2C1=Cc1cc(Cl)c(O)c(Cl)c1
remaining signal (cell-free assay; 0.5 µM): 32.5%

c1ccc(CNc2nc(N3CCOc4ccccc43)nc3c2CCCC3)cc1
inhibition (target engagement in cells, inhibitor, chemoproteomics; 20 mM): 1.2%

CCN(CC)CCNC(=O)c1c(C)[nH]c(/C=C2\C(=O)Nc3ccc(F)cc32)c1C
remaining signal (cell-free assay; 0.5 µM): 10.7%

Nc1ncnc2occ(-c3ccc(NC(=O)Nc4cc(C(F)(F)F)ccc4F)cc3)c12
remaining signal (cell-free assay, inhibitor; 20 µM): 2.1%

CN(C)C(=O)Cn1cc(-c2nc(C3(c4ccc(-c5cnc(N)nc5)cc4)CC3)no2)cn1
remaining binding (cell-free assay, competition with immobilised ligand; 1 µM): 90%

Cn1c2c(Cl)c(Cl)ccc2c2cc(N)[nH]c(=O)c21
ΔTm (thermal stability, DSF; 10 µM): 1.5 °C

Cc1ccc(Nc2nccc(N(C)c3ccc4c(C)n(C)nc4c3)n2)cc1S(N)(=O)=O
inhibition (enzyme activity, inhibitor; 10 µM): 3%

CC(C)(C)c1nc2c(s1)c1nc(N)ncc1c1ccc(NS(=O)(=O)c3c(F)cccc3F)c(F)c12
remaining activity (enzyme activity, inhibitor, radiometric; 1 µM): 86%

CN1CC(Oc2cnc(C#N)cc2-c2ccn3nc(NC(=O)C4CC4)cc3c2)C1
inhibition (enzyme activity, inhibitor; 1 µM): -5%

Cc1ccc(C(=O)Nc2ccc(CN3CCN(C)CC3)c(C(F)(F)F)c2)cc1C#Cc1cnc2cccnn12
remaining activity (enzyme activity, inhibitor; 23.5 nM): 100%

Cc1nc(C2CCN(C(=O)c3ccc(OC(F)(F)F)cc3N)CC2)c2ncc(N3CCN(C)CC3)cc2n1
remaining binding (cell-free assay, competition with immobilised ligand; 1 µM): 85%

COc1cc2ncnc(Nc3ccc(Oc4ccccc4)cc3C)c2cc1OC
inhibition (enzyme activity, inhibitor; 1 µM): 1%

Cc1c(NC(=O)c2cc(C(N)=O)nc3cc(F)ccc23)c(C(F)(F)F)nn1Cc1ccc(C(C)(C)C)cc1
remaining binding (cell-free assay, competition with immobilised ligand; 1 µM): 95%

CCCS(=O)(=O)Nc1ccc(F)c(C(=O)c2c[nH]c3ncc(-c4ccc(Cl)cc4)cc23)c1F
inhibition (enzyme activity, inhibitor; 1 µM): < 20%

Cn1c2c(c3ccccc31)C(C#N)C(C)(C)NC2=O (centres unmarked)
ΔTm (thermal stability, DSF; 10 µM): 0.2 °C

O=C1NC(=O)c2cc(Nc3ccc(F)cc3)c(Nc3ccc(F)cc3)cc21
remaining signal (cell-free assay; 0.5 µM): 101%

Cn1c2c(Cl)c(Cl)ccc2c2cn[nH]c(=O)c21
ΔTm (thermal stability, DSF; 10 µM): 0.4 °C

CC(=O)C1=C(C)N(c2cccc(C(F)(F)F)c2)C(=O)N[C@@H]1c1ccc(C#N)nc1
remaining binding (cell-free assay, competition with immobilised ligand; 1 µM): 97.5%

Cc1sc(C(=O)NC2COC2)cc1-n1cc(NC(=O)Nc2c(F)cccc2Cl)cn1
remaining activity (enzyme activity, inhibitor; 10 µM): 107%

C[C@H](c1ccc(F)cc1)N(Cc1cccc(C(=O)O)c1)C(=O)c1cnc2ccccc2c1
remaining binding (cell-free assay, competition with immobilised ligand; 1 µM): 92%

Cn1c2c(c3ccc(Cl)c(Cl)c31)C(C#N)C1(CCOCC1)NC2=O (centres unmarked)
ΔTm (thermal stability, DSF; 10 µM): -0.4 °C

COc1ccc2cc(OCC3(C(=O)O)CN(C(=O)c4ccc(F)cc4)C3)ccc2c1
remaining binding (cell-free assay, competition with immobilised ligand; 1 µM): 100%

CNC(=O)c1cc(Oc2ccc(NC(=O)Nc3ccc(Cl)c(C(F)(F)F)c3)cc2)ccn1
inhibition (enzyme activity, inhibitor; 0.3 µM): -7%

CNC(=O)Nc1ccc2c(c1)CC[C@@]21OC(=O)N(CC(=O)N(Cc2ccc(F)cc2)[C@@H](C)C(F)(F)F)C1=O
remaining binding (cell-free assay, competition with immobilised ligand; 1 µM): 100%

CN(c1nccc(-c2cnn3ncccc23)n1)C1CC1
remaining signal (cell-free assay; 1 µM): 99%

Cc1nccc(COC(=O)N2C[C@@H]3[C@@H](CNC(=O)c4ccc5[nH]nnc5c4)[C@@H]3C2)n1
remaining binding (cell-free assay, competition with immobilised ligand; 1 µM): 100%

CC/C(=N\NC(=O)NCc1cccc(O)c1)c1ccc(O)c(C)c1O
inhibition (enzyme activity, inhibitor; 0.1 µM): -0.7%
